Source: paper PMC4066744 (Nucleic Acids Research, 2014)

How the values were obtained:
[1] = target: KIX domain from mouse CBP 586-672 (mouse) (UniProt P45481); experiment: fluorescence polarisation
[2] = target: KIX domain of CBP/p300 (mouse CBP 586–672) (Mus musculus, UniProt P45481); format: binding; conditions: for decrease in affinity for the KIX domain relative to native E2A AD2–1: mutant peptide versus wild-type E2A AD2–1, fluorescence anisotropy titration
Procedure, shortened: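 Mouse CBP KIX (586–672), E. coli BL21(DE3)-expressed, purified, with final size exclusion in 20 mM MES pH 6.0, 1 mM β-mercaptoethanol (same buffer for titration). KIX spiked with 100 nM FITC-peptide titrated into that peptide. Ex 492/em 523 nm; three readings per injection averaged. Kd from quadratic one-site fit plus linear non-specific term. Mutant-peptide series run in triplicate; mean ± standard error.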

[3] = target: KIX^ΔPCETsite (Phe612Ala/Asp622Ala/Arg624Ala/Lys667Glu quadruple KIX mutant) (Mus musculus, UniProt P45481, D622A/F612A/K667E/R624A); format: binding; conditions: 250 μM versus 17 μM
Chain of KIX^ΔPCETsite (Phe612Ala/Asp622Ala/Arg624Ala/Lys667Glu quadruple KIX mutant) (P45481 586-672 F612A/D622A/R624A/K667E): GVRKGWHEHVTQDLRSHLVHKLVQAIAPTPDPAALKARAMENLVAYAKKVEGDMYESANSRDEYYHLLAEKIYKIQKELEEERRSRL

[4] = target: KIX domain from mouse CBP 586-672 (mouse, UniProt P45481 586-672); experiment: NMR titration
Chain of KIX domain from mouse CBP 586-672 (P45481 586-672): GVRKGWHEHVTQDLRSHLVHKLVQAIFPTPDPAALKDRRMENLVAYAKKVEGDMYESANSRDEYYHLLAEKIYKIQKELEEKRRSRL

Chain of KIX domain from mouse CBP 586-672 (mouse) (P45481 586-672): as above
Chain of KIX domain of CBP/p300 (mouse CBP 586–672) (P45481 586-672): as above

Molecule “E2A AD2-1 His402Ala FITC-labelled synthetic mutant peptide (from UniProt P15923 394-407)” has a Kd [1] of 13.5 µM.

“Ac-EDHLDEAIHVLRSHY-NH2 [E2A AD2–1 (C-terminal tyrosine)]” was tested, and the Kd [2] was 21 ± 5 µM.

With “Ac-EDHADEAIHVLRSH-NH2 (N-terminus and C-terminus assumed) [E2A AD2–1 Leu397Ala]” the “decrease in affinity for the KIX domain relative to native E2A AD2–1” value [2] was 6 fold.

In the case of “E2A AD2-1 Ile401Ala FITC-labelled synthetic mutant peptide (from UniProt P15923 394-407)”, the Kd [1] is reported as 106 µM.

For “Ac-EDHLDEAIHVLRSHAVGTAGDMHTLLP-NH2 [E2A AD2–1/2]”, the Kd [2] was 21 ± 3 µM.

“E2A AD2-1 Leu404Ala FITC-labelled synthetic mutant peptide (from UniProt P15923 394-407)” showed a Kd [1] of 86 µM.

In the case of Ac-EDHLDEAIHVLRSH-NH2 [E2A AD2–1], the “decrease in affinity of KIX^ΔPCETsite mutant relative to native KIX” value [3] is reported as 15 fold.

“Ac-EDHLDEAIHVARSH-NH2 (N-terminus and C-terminus assumed) [E2A AD2–1 Leu404Ala]” was tested, and the “decrease in affinity for the KIX domain relative to native E2A AD2–1” value [2] was “approximately 5 fold”.

“E2A AD2-1 Ala400Leu FITC-labelled synthetic mutant peptide (from UniProt P15923 394-407)” showed a Kd [1] of 7.2 µM.

In the case of “E2A AD2-1 Leu397Ala FITC-labelled synthetic mutant peptide (from UniProt P15923 394-407)”, the Kd [1] is reported as 102 µM.

B1: Unfused recombinant E2A AD2-1/2 (E2A residues 394-420) (peptide)
chain: EDHLDEAIHVLRSHAVGTAGDMHTLLP
B1: binds [4].
